Consider 8 compounds from ChEMBL document CHEMBL1135127, “SAR and species/stereo-selective metabolism of the sorbitol dehydrogenase inhibitor, CP-470,711” (Bioorg Med Chem Lett, 2002).

In experiment [1] the target is T1, Sorbitol dehydrogenase (Homo sapiens, UniProt Q00796).
T1 sequence (Q00796 whole entry): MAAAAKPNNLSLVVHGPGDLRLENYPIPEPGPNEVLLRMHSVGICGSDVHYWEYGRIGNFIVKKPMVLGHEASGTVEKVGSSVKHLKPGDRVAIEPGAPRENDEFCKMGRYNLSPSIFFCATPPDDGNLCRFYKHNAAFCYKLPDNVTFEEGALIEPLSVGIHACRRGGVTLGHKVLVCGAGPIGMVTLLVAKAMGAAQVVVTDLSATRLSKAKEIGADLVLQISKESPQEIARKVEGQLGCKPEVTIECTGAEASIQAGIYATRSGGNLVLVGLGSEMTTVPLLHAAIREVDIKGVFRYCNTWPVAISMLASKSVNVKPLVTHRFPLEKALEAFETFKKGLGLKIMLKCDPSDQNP
Nature of the experiment: In vitro inhibition against human recombinant sorbitol dehydrogenase.

The subject of experiment [2] is Rattus norvegicus. Nature of the experiment: In vivo prevention of sciatic nerve fructose accumulation in streptozotocin diabetic rat by acute assay (tid x 4). The experiment is classed as functional. In a few lines:
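Streptozotocin-diabetic rats dosed three times daily, starting 4 h after STZ, to prevent sciatic nerve fructose accumulation. Activity is reported as ED90 in mg/kg/d.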

The subject of experiment [3] is Rattus norvegicus. Nature of the experiment: In vivo reversal of sciatic nerve fructose accumulation in streptozotocin rat by chronic assay at 1 mg/kg (qd x 5). The experiment is classed as functional. The procedure, abridged:
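Reversal design in STZ rats: once-daily dosing began 5 days after STZ. Sciatic nerve fructose was measured and activity expressed as % normalization at 1 mg/kg.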

In experiment [4] the target is T2, Sorbitol dehydrogenase (Rattus norvegicus, UniProt P27867).
T2 sequence (P27867 whole entry): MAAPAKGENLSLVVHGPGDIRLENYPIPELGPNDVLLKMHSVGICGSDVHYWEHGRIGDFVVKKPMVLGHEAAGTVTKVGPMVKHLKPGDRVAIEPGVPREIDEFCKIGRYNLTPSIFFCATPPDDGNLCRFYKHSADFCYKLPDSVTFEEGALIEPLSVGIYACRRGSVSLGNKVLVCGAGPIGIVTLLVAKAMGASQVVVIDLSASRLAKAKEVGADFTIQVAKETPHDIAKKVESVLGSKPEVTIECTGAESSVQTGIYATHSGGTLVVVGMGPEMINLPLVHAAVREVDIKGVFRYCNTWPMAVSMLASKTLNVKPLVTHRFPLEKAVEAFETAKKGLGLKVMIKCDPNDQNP
The experiment can be described thus: Inhibition of recombinant rat sorbitol dehydrogenase.

Experiment [5] has as its target T1, Sorbitol dehydrogenase. Nature of the experiment: In vitro inhibition against human recombinant Sorbitol dehydrogenase.
For experiment [6], the target named is T2, Sorbitol dehydrogenase. The experiment can be described thus: Inhibition of recombinant rat Sorbitol dehydrogenase.

The term IC50 denotes the concentration needed to halve the response being measured.

On to `CC(=O)c1nccc(N2C[C@@H](C)N(c3ccnc(C(C)=O)n3)[C@@H](C)C2)n1`, for which the IC50 amounted to 212 nM in experiment [1] and 227 nM in experiment [4]. The compound also gave an ED90 in experiment [2] of 0.9 mg/kg/day. For the same compound, the Reversal in experiment [3] is 92%.

Take `C[C@H](O)c1nccc(N2C[C@@H](C)N(c3ccnc([C@H](C)O)n3)[C@@H](C)C2)n1`: the IC50 in experiment [5] was determined as 831 nM; in experiment [6] it was 640 nM. The ED90 in experiment [2] was 0.7 mg/kg/day. In addition, the Reversal in experiment [3] was 84%.

With `CC(=O)c1nccc(N2C[C@@H](C)N(c3ccnc([C@@H](C)O)n3)[C@@H](C)C2)n1`, the IC50 in experiment [1] worked out at 19 nM; in experiment [4], 18 nM. In experiment [2], the ED90 stood at 0.2 mg/kg/day. For the same compound, the Reversal in experiment [3] is 94%.

As for `C[C@H](O)c1nccc(N2C[C@@H](C)N(c3ccnc([C@@H](C)O)n3)[C@@H](C)C2)n1`, the half-inhibitory concentration (IC50) in experiment [1] turned out to be 33 nM; in experiment [4], 29 nM. Moreover, in experiment [2], the ED90 stood at 0.4 mg/kg/day. Further, the Reversal in experiment [3] is given as 81%.

Take `CC(=O)c1nccc(N2[C@H](C)CN(c3ccnc([C@@H](C)O)n3)C[C@@H]2C)n1`: the concentration for half-maximal inhibition (IC50) in experiment [1] amounted to 6 nM; in experiment [4] it was 5 nM. In experiment [2], this compound gave an ED90 of 0.5 mg/kg/day. Besides, the Reversal in experiment [3] was 77%.

As for `C[C@H](O)c1nccc(N2[C@H](C)CN(c3ccnc([C@@H](C)O)n3)C[C@@H]2C)n1`, the IC50 was 19 nM in experiment [5] and 27 nM in experiment [6]. Besides, the ED90 in experiment [2] came to 0.8 mg/kg/day. Moreover, the Reversal in experiment [3] was 81%.

For `CC(O)c1nccc(N2C[C@@H](C)N(c3ccnc(C(C)O)n3)[C@@H](C)C2)n1` (some centres not stated), the IC50 in experiment [5] was found to be 28 nM; in experiment [6] it was 8 nM. This compound also showed an ED90 in experiment [2] of 0.6 mg/kg/day. In experiment [3], the Reversal was determined as 92%.

As to `C[C@@H]1CN(c2ccnc([C@@H](C)O)n2)C[C@H](C)N1c1ccnc([C@@H](C)O)n1`, the 50% inhibitory concentration (IC50) in experiment [1] was 10 nM; in experiment [4] it was 17 nM. In experiment [2], this compound came in with an ED90 of 0.2 mg/kg/day. Also, the Reversal in experiment [3] stood at 90%.
